According to ChEMBL document CHEMBL5055627 (J Med Chem, 2021):
In brackets after ≈: the same amount, converted by molar mass. Activity calls are given as the source filed them. No cut-off for these calls is given here.

What was measured:
[1] = biological target: T1, Proteasome Macropain subunit MB1 (Homo sapiens, UniProt P28074); assay: Inhibition of human 20S constitutive proteasome beta-5c subunit using Suc-LLVY-AMC as substrate measured over 1.5 to 2 hrs by plate reader assay
T1 sequence (P28074 whole entry): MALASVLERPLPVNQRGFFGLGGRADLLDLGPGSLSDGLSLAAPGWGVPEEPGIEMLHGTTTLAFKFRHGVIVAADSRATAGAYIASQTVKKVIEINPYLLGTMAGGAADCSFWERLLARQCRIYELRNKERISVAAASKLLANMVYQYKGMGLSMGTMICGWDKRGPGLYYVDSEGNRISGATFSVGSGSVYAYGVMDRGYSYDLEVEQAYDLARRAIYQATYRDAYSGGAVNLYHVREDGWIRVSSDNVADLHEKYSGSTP
How it was run: (§1)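 Human c-20S (from red blood cells; β5c 0.2 nM final) or i-20S (from PBMC; β5i 0.4 nM final), activated with 0.02% SDS. Buffer 20 mM HEPES, 0.5 mM EDTA, pH 7.5; 3-fold compound series from 100 μM.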

[2] = biological target: T2, Proteasome subunit beta type-8 (Homo sapiens, UniProt P28062); assay: Inhibition of human 20S immunoproteasome beta-5i subunit using Suc-LLVY-AMC as substrate measured over 1.5 to 2 hrs by plate reader assay; how it was run: as §1
T2 sequence (P28062 whole entry): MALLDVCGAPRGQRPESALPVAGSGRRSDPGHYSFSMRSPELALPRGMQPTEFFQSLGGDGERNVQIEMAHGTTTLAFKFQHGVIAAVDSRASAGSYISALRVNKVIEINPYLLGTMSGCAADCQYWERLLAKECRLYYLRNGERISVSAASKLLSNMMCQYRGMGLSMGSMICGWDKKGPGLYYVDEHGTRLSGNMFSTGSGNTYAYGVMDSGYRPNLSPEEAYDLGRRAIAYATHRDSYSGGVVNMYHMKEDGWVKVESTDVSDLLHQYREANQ

[3] = Permeability of compound by PAMPA; format: ADME
[4] = Kinetic solubility of compound in PBS at pH 6.8 incubated for 24 hrs by UPLC/MS analysis; format: physicochemical; conditions: read-out: Kinetic_solubility
[5] = Stability in human plasma assessed as parent compound remaining incubated for 2 hrs by UPLC/MS analysis; format: ADME, cell-free; conditions: read-out: Stability
[6] = system: HepG2; assay: Cytotoxicity against human HepG2 cells assessed as cell viability at 30 uM incubated for 72 hrs relative to control; format: cell-based; conditions: hepg2, 72 h
How it was run: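 HepG2 cells exposed to 30 μM compound for 72 h, then viability assessed.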

[7] = Stability of human liver microsomes assessed as intrinsic clearance at 1 uM measured upto 30 mins in presence of NADPH generating system by LC/MS-MS analysis; format: ADME, Microsome; conditions: 0.5 h
How it was run: (§2)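 Compound at 1 μM with human or mouse liver microsomes (0.2 mg protein/mL) in phosphate buffer pH 7.4, started with NADPH-generating system; 1% organic solvent. Incubated at 37 °C for 0, 15 and 30 min in duplicate, quenched with acetonitrile plus internal standard, analysed by LC/MS-MS. CLint = first-order k divided by protein concentration.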

[8] = Stability of mouse liver microsomes assessed as intrinsic clearance at 1 uM measured upto 30 mins in presence of NADPH generating system by LC/MS-MS analysis; format: ADME, Microsome; conditions: 0.5 h; how it was run: as §2
[9] = biological target: T3, 20S immunoproteasome beta-1i subunit (Homo sapiens, UniProt P28065); assay: Inhibition of human 20S immunoproteasome beta-1i subunit at 100 uM using Z-LLE-AMC as substrate measured over 1.5 to 2 hrs by plate reader assay relative to control; conditions: probe Z-LLE-AMC, time 1.5-2 hrs
T3 sequence (P28065 whole entry): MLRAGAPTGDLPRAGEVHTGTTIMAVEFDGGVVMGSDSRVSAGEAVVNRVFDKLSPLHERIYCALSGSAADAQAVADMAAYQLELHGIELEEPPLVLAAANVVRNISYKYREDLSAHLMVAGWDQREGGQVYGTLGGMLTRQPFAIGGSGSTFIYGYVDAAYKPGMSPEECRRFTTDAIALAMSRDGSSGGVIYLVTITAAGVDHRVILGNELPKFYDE
How it was run: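 Human c-20S β1c or i-20S β1i, activated with 0.02% SDS, with 50 μM Z-LLE-AMC in 20 mM HEPES, 0.5 mM EDTA, pH 7.5. AMC fluorescence (ex 360/em 460 nm) recorded over 1.5–2 h.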

[10] = biological target: T4, 20S immunoproteasome beta-2i subunit (Homo sapiens, UniProt P40306); assay: Inhibition of human 20S immunoproteasome beta-2i subunit at 100 uM using Z-VLR-AMC as substrate measured over 1.5 to 2 hrs by plate reader assay relative to control; conditions: probe Z-VLR-AMC, time 1.5-2 hrs
T4 sequence (P40306 whole entry): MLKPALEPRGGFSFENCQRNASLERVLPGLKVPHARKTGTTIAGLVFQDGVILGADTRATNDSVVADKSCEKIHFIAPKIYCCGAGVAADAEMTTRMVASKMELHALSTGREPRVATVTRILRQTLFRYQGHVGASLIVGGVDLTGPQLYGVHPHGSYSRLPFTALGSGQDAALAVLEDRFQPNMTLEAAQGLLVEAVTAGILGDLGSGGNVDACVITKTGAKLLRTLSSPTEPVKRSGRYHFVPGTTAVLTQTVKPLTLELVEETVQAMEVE
How it was run: (§3)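 Human c-20S β2c or i-20S β2i, activated with 6 nM PA28α, with 50 μM Z-VLR-AMC in 20 mM HEPES, 0.5 mM EDTA, pH 7.5. Compounds in 3-fold series from 100 μM.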

[11] = system: Mycobacterium tuberculosis; assay: Inhibition of Mycobacterium tuberculosis 20S proteasome expressed in Escherichia coli BL21(DE3) at 10 to 30 nM using Suc-LLVY-AMC as substrate by plate reader assay; conditions: dose 10-30 nM, TDE = time-dependent effect
[12] = Inhibition of Mycobacterium tuberculosis 20S proteasome expressed in Escherichia coli BL21(DE3) using Suc-LLVY-AMC as substrate by plate reader assay
[13] = system: Mycobacterium tuberculosis; assay: Inhibition of Mycobacterium tuberculosis 20S proteasome expressed in Escherichia coli BL21(DE3) assessed as half life using Suc-LLVY-AMC as substrate by plate reader assay
[14] = system: Mycobacterium tuberculosis; assay: Inhibition of intracellular 20S proteasome activity in Mycobacterium tuberculosis MHD1441 expressing Pup-GFP assessed as Pup-GFP accumulation measured after 4 days by fluorescence assay; format: cell-based; conditions: dose 0.1-33 µM, time 4.0 day
How it was run: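 Mtb H37Rv carrying pSCK1 (produces Pup-GFP), adjusted to OD 0.05 in 7H9. Compounds at 33, 11, 3.7, 1.2, 0.4 and 0.1 μM final, incubated 4 d at 37 °C. OD580 and fluorescence (ex 495/em 510 nm) read; RFU normalised to OD, then expressed as fold of DMSO control; ≥3 independent experiments.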

[15] = system: Mycobacterium tuberculosis; assay: Bactericidal activity against Mycobacterium tuberculosis under nitrosative stress condition; format: functional, organism-based
How it was run: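 Non-replicating Mtb Erdman held in Sauton's medium with 0.5 mM NaNO₂ at pH 5.5 to generate NO; killing measured as reported previously.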

[16] = system: Mycobacterium tuberculosis; assay: Inhibition of intracellular 20S proteasome activity in Mycobacterium tuberculosis assessed as accumulation of pupylated protein incubated for 48 hrs; format: cell-based; conditions: dose 1-10 µM
How it was run: (§4)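 Mtb CDC1551 dop::MycoMarT7 expressing Pup-GGE (no depupylation) treated 48 h with compound at 1, 3 or 10 μM, or carfilzomib at 50 μM. Pupylated proteins detected by anti-Pup immunoblot, with anti-PrcB as loading control.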

[17] = biological target: T5, Proteasome subunit beta type-10 (Homo sapiens, UniProt P40306); assay: Inhibition of human 20S immunoproteasome beta-2i subunit using Z-VLR-AMC as substrate measured over 1.5 to 2 hrs by plate reader assay; how it was run: as §3
T5 sequence (P40306 whole entry): T4 sequence (P40306 whole entry)

[18] = system: Mycobacterium tuberculosis; assay: Inhibition of intracellular 20S proteasome activity in Mycobacterium tuberculosis assessed as accumulation of pupylated protein at 50 uM incubated for 48 hrs; format: cell-based; how it was run: as §4

## O=C1CCc2cccc(c2)Oc2ccc(cc2)C[C@@H](C(=O)NCc2ccccc2F)NC(=O)[C@H](CC(=O)N2CCC[C@@H]2c2ccccc2)N1
[1]
  IC50: > 100 µM
[2]
  IC50: > 100 µM
[3]
  permeability: 22.7 ×10⁻⁶ cm/s
[4]
  solubility kinetic at 24 h: 1.4 µg/mL (≈ 2.11 µM)
[5]
  remaining at 2 h: 94%
[6]
  Activity: 98%
[7]
  CLH: > 768 µL/min/mg
[8]
  CLH: > 768 µL/min/mg
[9]
  inhibition at 100 µM: < 50%
[10]
  inhibition at 100 µM: < 50%
[11]
  inhibition: Tde
[12]
  Ki: 0.0121 µM
[13]
  T1/2: 16.5 min
[14]
  inhibition: Dose-dependent effect
[15]
  Activity: Dose-dependent effect
[16]
  inhibition: Dose-dependent effect

## CCN(CC)C(=O)C[C@H](NC(=O)CCc1ccccc1)C(=O)N[C@@H](Cc1ccc(F)cc1)C(=O)NCc1cccc2ccccc12
[1]
  IC50: 70 µM
[2]
  IC50: 54.7 µM

## O=C1CCc2cccc(c2)OCCCC[C@@H](C(=O)NCc2ccccc2F)NC(=O)[C@H](CCN2CCC[C@@H]2c2ccccc2)N1
[1]
  IC50: 86.2 µM
[2]
  IC50: 47.3 µM

## O=C1CCCCCCCCCC[C@@H](C(=O)NCc2cccc3ccccc23)NC(=O)[C@H](CC(=O)N2CCCC2)N1
[1]
  IC50: > 100 µM
[2]
  IC50: > 100 µM
[9]
  inhibition at 100 µM: < 50%
[10]
  inhibition at 100 µM: < 50%

## O=C1CCCCCCCCOC[C@@H](C(=O)NCc2cccc3ccccc23)NC(=O)[C@H](CC(=O)N2CCCC2)N1
[1]
  IC50: > 100 µM
[2]
  IC50: > 100 µM
[9]
  inhibition at 100 µM: < 50%
[10]
  inhibition at 100 µM: < 50%

## O=C1CCCCCCCCOC[C@@H](C(=O)NCc2ccccc2F)NC(=O)[C@H](CC(=O)N2CCC[C@@H]2c2ccccc2)N1
[1]
  IC50: > 100 µM
[2]
  IC50: > 100 µM
[3]
  permeability: 26 ×10⁻⁶ cm/s
[5]
  remaining at 2 h: 86%
[6]
  Activity: 91%
[7]
  CLH: > 768 µL/min/mg
[8]
  CLH: > 768 µL/min/mg
[9]
  inhibition at 100 µM: < 50%
[10]
  inhibition at 100 µM: < 50%
[14]
  inhibition: Dose-dependent effect

## O=C1CCc2cccc(c2)OCCCC[C@@H](C(=O)NCc2ccccc2F)NC(=O)[C@H](CC(=O)N2CCC[C@H]2C2CC2)N1
[1]
  IC50: 1.5 µM
[2]
  IC50: 0.87 µM
[9]
  inhibition at 100 µM: < 50%
[10]
  inhibition at 100 µM: < 50%

## O=C1N[C@@H](CC(=O)N2CCCC2)C(=O)N[C@H](C(=O)NCc2cccc3ccccc23)CCCCCCCCCC1Cc1ccccc1 (stereo partly drawn)
[2]
  IC50: > 100 µM
[9]
  inhibition at 100 µM: < 50%
[10]
  inhibition at 100 µM: < 50%

## O=C(N[C@H]1Cc2cccc(c2)Oc2ccc(cc2)C[C@@H](C(=O)NCc2ccccc2F)NC(=O)[C@H](CC(=O)N2CCC[C@@H]2c2ccccc2)NC1=O)c1ccccc1
[1]
  IC50: > 100 µM
[2]
  IC50: > 100 µM
[9]
  inhibition at 100 µM: < 50%
[10]
  inhibition at 100 µM: < 50%

## CC(=O)N[C@H]1Cc2cccc(c2)Oc2ccc(cc2)C[C@@H](C(=O)NCc2ccccc2F)NC(=O)[C@H](CC(=O)N2CCC[C@@H]2c2ccccc2)NC1=O
[1]
  IC50: > 100 µM
[2]
  IC50: > 100 µM
[9]
  inhibition at 100 µM: < 50%
[10]
  inhibition at 100 µM: < 50%

## O=C1CCc2cccc(c2)OCCCC[C@@H](C(=O)NCc2ccccc2F)NC(=O)[C@H](CC(=O)N2CCC[C@@H]2C2CC2)N1
[1]
  IC50: 0.073 µM
[2]
  IC50: 0.069 µM
[9]
  inhibition at 100 µM: < 50%
[10]
  inhibition at 100 µM: < 50%
[17]
  IC50: 44.5 µM

## O=C1CCc2cccc(c2)Oc2ccc(cc2)C[C@@H](C(=O)NCc2ccccc2F)NC(=O)[C@H](CC(=O)N2CCCC2)N1
[1]
  IC50: > 100 µM
[2]
  IC50: 21.1 µM
[9]
  inhibition at 100 µM: < 50%
[10]
  inhibition at 100 µM: < 50%

## O=C1CCCCCCCCC[C@@H](C(=O)NCc2cccc3ccccc23)NC(=O)[C@H](CC(=O)N2CCCC2)N1
[1]
  IC50: > 100 µM
[2]
  IC50: > 100 µM
[9]
  inhibition at 100 µM: < 50%
[10]
  inhibition at 100 µM: < 50%

## CC(C)C[C@H](NC(=O)[C@H](CCc1ccccc1)NC(=O)CN1CCOCC1)C(=O)N[C@@H](Cc1ccccc1)C(=O)N[C@@H](CC(C)C)C(=O)[C@@]1(C)CO1
[18]
  inhibition: Active

## O=C1CCc2cccc(c2)OCCCC[C@@H](C(=O)NCc2ccccc2F)NC(=O)[C@H](CC(=O)N2CCC[C@@H]2c2ccccc2)N1
[1]
  IC50: > 100 µM
[2]
  IC50: > 100 µM
[3]
  permeability: 20.6 ×10⁻⁶ cm/s
[4]
  solubility kinetic at 24 h: 33 µg/mL (≈ 52.5 µM)
[5]
  remaining at 2 h: 97%
[6]
  Activity: 102%
[7]
  CLH: > 768 µL/min/mg
[8]
  CLH: > 768 µL/min/mg
[9]
  inhibition at 100 µM: < 50%
[10]
  inhibition at 100 µM: < 50%
[14]
  inhibition: Dose-dependent effect
